Legend:
[1] = Inhibitory concentration towards rat mitochondrial F1F0-ATP synthase using a hexokinase / glucose-6-phosphate dehydrogenase coupled assay
In short: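 ATP synthesis was run in 10 mM HEPES pH 8. Diluted enzyme was mixed with glucose, MgCl2, KPO4, potassium succinate and AMP (to block adenylate kinase) and incubated 30 min with gentle shaking. Inhibitor was then added from 50% DMSO (final DMSO 5%) for 15 min. Coupling enzymes started the reaction, and the rise in A340 was monitored.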

[2] = target: Mitochondrial F1F0 ATP synthase (Rattus norvegicus); experiment: Inhibitory concentration towards rat mitochondrial F1F0 ATP hydrolase using a pyruvate kinase / lactate dehydrogenase system
[3] = Inhibitory concentration towards rat mitochondrial F1F0-ATP synthase using a pyruvate kinase / lactate dehydrogenase system

IC50 [1] [µM] | IC50 [2] [µM] | IC50 [3] [µM] | SMILES
3.8 | 0.24 |  | CC1(C)Oc2ccc(C#N)cc2[C@@H](N(Cc2ncc[nH]2)c2ccc(Cl)cc2)[C@@H]1O
 | 4.2 |  | CC1(C)Oc2ccc(C#N)cc2[C@@H](N(Cc2ncc[nH]2)c2ccccc2)[C@@H]1O
 | 470 |  | CC1(C)Oc2ccc(C#N)cc2C(N(Cc2ncc[nH]2)c2ccc(Cl)cc2)C1O (racemic)
30 |  | > 100 | CC1(C)Oc2ccc(C#N)cc2[C@@H](/N=C(\NC#N)Nc2ccc(Cl)cc2)[C@@H]1O
4 | 0.48 |  | CC1(C)Oc2ccc(C#N)cc2[C@H](N(Cc2ncc[nH]2)c2ccc(Cl)cc2)[C@H]1O [BMS-191095]
> 100 |  |  | COc1ccc(Cl)cc1C(=O)NCCc1ccc(S(=O)(=O)NC(=O)NC2CCCCC2)cc1 [GLYBURIDE]
 | 45 |  | CC1(C)Oc2ccc(C#N)cc2C(Nc2ccc(Cl)cc2)C1O (racemic)
 | > 100 |  | CC1(C)Oc2ccc(C#N)cc2[C@H](N(Cc2ncco2)c2ccccc2)[C@H]1O
 | 2 |  | CC1(C)Oc2ccc(C#N)cc2[C@H](N(Cc2ncc[nH]2)c2ccccc2)[C@H]1O
18 |  |  | CC1(C)Oc2ccc(S(=O)(=O)N3CCCCC3)cc2[C@H](N(Cc2ncc[nH]2)c2ccc(Cl)cc2)[C@H]1O
12 | > 100 |  | CC1(C)Oc2ccc(C#N)cc2[C@H](/N=C(/NC#N)Nc2ccc(Cl)cc2)[C@H]1O

Reference: ChEMBL document CHEMBL1148474, “Small molecule mitochondrial F1F0 ATPase hydrolase inhibitors as cardioprotective agents. Identification of 4-(N-arylimidazole)-substituted benzopyran derivatives as selective hydrolase inhibitors” (J Med Chem, 2004)
